One experiment concerns SK-MEL. Briefly: Cytotoxic activity against human SK-MEL cells after 48 hrs by fluorescent resazurin dye assay. Format: functional, cell-based.
In experiment [1] the target is T1, DNA topoisomerase 1 (Homo sapiens) (UniProt P11387).
T1 sequence (whole entry): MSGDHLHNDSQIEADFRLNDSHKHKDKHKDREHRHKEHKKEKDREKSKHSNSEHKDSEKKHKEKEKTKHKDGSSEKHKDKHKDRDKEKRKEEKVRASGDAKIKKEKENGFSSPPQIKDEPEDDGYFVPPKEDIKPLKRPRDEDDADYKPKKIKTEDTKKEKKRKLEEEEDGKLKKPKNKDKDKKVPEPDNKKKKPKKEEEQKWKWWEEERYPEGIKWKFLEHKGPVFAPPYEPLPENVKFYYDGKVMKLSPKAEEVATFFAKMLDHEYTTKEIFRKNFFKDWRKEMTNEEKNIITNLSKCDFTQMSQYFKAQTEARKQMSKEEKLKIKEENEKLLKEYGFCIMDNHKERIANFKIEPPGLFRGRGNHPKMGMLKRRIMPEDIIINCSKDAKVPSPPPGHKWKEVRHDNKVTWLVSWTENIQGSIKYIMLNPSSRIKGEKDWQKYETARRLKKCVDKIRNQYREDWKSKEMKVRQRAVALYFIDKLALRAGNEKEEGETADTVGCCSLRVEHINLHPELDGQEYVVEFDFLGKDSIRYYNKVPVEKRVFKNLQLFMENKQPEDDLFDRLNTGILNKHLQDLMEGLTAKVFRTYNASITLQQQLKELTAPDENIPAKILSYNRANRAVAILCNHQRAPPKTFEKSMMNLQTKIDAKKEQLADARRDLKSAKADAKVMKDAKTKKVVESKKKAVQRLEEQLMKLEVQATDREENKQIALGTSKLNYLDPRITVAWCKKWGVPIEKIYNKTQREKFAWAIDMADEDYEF
In words: Inhibition of human topoisomerase 1-mediated relaxation of supercoiled plasmid O6#7 DNA at 100 uM after 30 mins by gel electrophoresis. Put shortly:
(§1)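 Supercoiled plasmid incubated with 2 units topoisomerase I and test agent at 8 μM or at a final 50 or 100 μM. A no-enzyme lane was included. Supercoiled and relaxed DNA bands were resolved on a gel. Four experiments.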

A further experiment deals with DU-145. Briefly: Cytotoxic activity against human DU145 cells after 48 hrs by fluorescent resazurin dye assay. To be noted: DU-145, 48 h. Type of experiment: functional, cell-based.
For another experiment, the system named is NCI-H460. Briefly: Cytotoxic activity against human H460 cells after 48 hrs by fluorescent resazurin dye assay. Type of experiment: functional, cell-based. As to conditions: NCI-H460, 48 h.
In a further experiment the test system is REH. Briefly: Cytotoxic activity against human REH cells after 48 hrs by fluorescent resazurin dye assay. Format: functional, cell-based.
Experiment [2] is described as follows: Cytotoxic activity against human SU-8686 cells after 48 hrs by fluorescent resazurin dye assay. Type of experiment: functional, cell-based. To be noted: SU.86.86, 48 h.
The subject of the next experiment is HCT-116. Briefly: Cytotoxic activity against human HCT116 cells after 48 hrs by fluorescent resazurin dye assay. Type of experiment: functional, cell-based. As to conditions: HCT-116, 48 h.
A further experiment has as its system MCF7. In words: Cytotoxic activity against human MCF7 cells after 48 hrs by fluorescent resazurin dye assay. Format: functional, cell-based. As to conditions: MCF7, 48 h.
Experiment [3] can be described thus: Cytotoxic activity against human OCL3 cells after 48 hrs by fluorescent resazurin dye assay. Type of experiment: functional, cell-based. To be noted: OCL3, 48 h.
A short description of experiment [4]: Cytotoxic activity against mouse Hepa-1c1c7 cells after 48 hrs by fluorescent resazurin dye assay. As to conditions: Hepa-1c1c7, 48 h. Type of experiment: functional, cell-based.
The next experiment has as its system HeLa. In words: Cytotoxicity against human HeLa cells at 10 to 40 uM by coomassie blue assay in presence of topoisomerase 1-directed siRNA.
For experiment [5], the target named is T1, DNA topoisomerase 1 (Homo sapiens). Briefly: Induction of covalent topoisomerase 1-DNA adduct stabilization in human MIA PaCa cells at 100 uM after 1 hr by ICE assay. Format: cell-based. The method in brief:
(§2)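 MiaPACA cells exposed to 20 or 100 μM agent for 1 h at 37 °C (vehicle 0.1% DMSO), then lysed with sarkosyl for the ICE bioassay. CsCl-purified DNA-positive gradient fractions were immunoblotted for topoisomerase I. Four independent experiments.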

Experiment [6] has the same target. In words: Induction of covalent human topoisomerase 1-plasmid O6#7 DNA adduct stabilization assessed as appearance of nicked plasmid at 100 uM by agarose gel electrophoresis. Put shortly: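 Supercoiled plasmid aliquots incubated 30 min at 37 °C with nuclear extract containing 50 units topoisomerase I and test agent at 1.6 μM or 100 μM; the DNA products were then examined.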

Experiment [7] has the same target. In words: Induction of covalent topoisomerase 1-DNA adduct stabilization in human MIA PaCa cells at 20 uM after 1 hr by ICE assay. Format: cell-based. To be noted: 100 uM, in the assay text read “100 uM” for “20 uM”. Put shortly: as §2
The target is the same in experiment [8]. Briefly: Inhibition of human topoisomerase 1-mediated relaxation of supercoiled plasmid O6#7 DNA at 8 uM after 30 mins by gel electrophoresis. Put shortly: as §1

Structures are written as SMILES. Calls of active or inactive are those of the source. The calls are words filed in the database; no cut-off is given here.

In the case of `CN1CCN(C(=O)c2ccc3c(NCCc4c[nH]c5ccccc45)c4ccccc4nc3c2)CC1`, the EC50 in the experiment with SK-MEL was 5.3 µM; in the experiment on DU-145, 16.6 µM; in the experiment with NCI-H460 it was 31.8 µM; in the experiment with REH it was 4.1 µM; in experiment [2] it was 16.3 µM; in the experiment with HCT-116 it was 27.6 µM. For the same compound, the EC50 was found to be 19.2 µM in the experiment with MCF7, 15.3 µM in experiment [3] and 24.8 µM in experiment [4]. The result in experiment [1] was inactive.

On to `CC[C@@]1(O)C(=O)OCc2c1cc1n(c2=O)Cc2cc3ccccc3nc2-1`, for which the result in the experiment with HeLa was inactive.

On to `CN1CCN(C(=O)c2ccc3c(NC4CCN(Cc5ccccc5)CC4)c4ccccc4nc3c2)CC1`, for which the EC50 with SK-MEL is 14.6 µM; in the experiment on DU-145, 32.4 µM; in the experiment on NCI-H460, 38.5 µM; with REH it was 21 µM; in [2] it was 21.2 µM; in the experiment on HCT-116, 29.2 µM. Moreover, the values for the concentration giving a half-maximal response (EC50) (in the experiment on MCF7; in experiment [3]; in experiment [4]) were 25.7 µM, 20.3 µM and 26.9 µM, respectively. In experiment [1], the result was inactive. Besides, the outcome (in [5]; in [6]; in the experiment on HeLa) was Active.

Take `CN1CCN(C(=O)c2cccc3c(NCCc4c[nH]c5ccccc45)c4ccccc4nc23)CC1`: the EC50 with SK-MEL turned out to be 16.7 µM; with DU-145 it was 37.2 µM; in the experiment on NCI-H460, 16 µM; in the experiment on REH, 19.7 µM; in experiment [2] it was 6.8 µM; with HCT-116, 29 µM. The EC50 in the experiment with MCF7 worked out at 37.2 µM; in experiment [3], 39.8 µM; in experiment [4], 55.9 µM. Further, the outcome in experiment [1] was inactive. Further, the outcome in experiment [7] was Active.

With `CCN(CC)C(=O)c1ccc2c(NCCc3c[nH]c4ccccc34)c3ccccc3nc2c1`, the concentration for a half-maximal effect (EC50) with SK-MEL was found to be 16 µM; with DU-145, 11.9 µM; with NCI-H460 it was 18.8 µM; in the experiment on REH it was 15.5 µM; in experiment [2], 16.2 µM; with HCT-116 it was 11.2 µM. For the same compound, the EC50 worked out at 13.5 µM in the experiment with MCF7, 18.3 µM in experiment [3] and 11.2 µM in [4]. Moreover, the outcome in experiment [1] was inactive. Besides, the result in experiment [7] was Active.

As to `COc1ccc2c(c1)-c1nn(CCCN(C)C)c3ccc([N+](=O)[O-])c(c13)N2`, in experiment [8], the outcome was Active.
